From PubChem BioAssay AID552 (SRMLSC, 2006)
In all, about 20,000 compounds went through this assay and about 10 (0.05%) were called active. Shown is part of a subset that was picked to be rich in actives. Values without a mark were called inactive. Cut-off read from the data, not from the text of the source: active = inhibition above about 40%; inactive = the rest.

Experiment: antibacterial activity on E. coli BW25113 – strain BW25113 wild type, absorbance readout, primary screen (AID 552);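 note: bacteria exposed to compound for 20 hours at 37 °C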
Settings: E. coli BW25113 growth inhibition, OD600; at 10 µM; stronger effect = higher value
Procedure, shortened: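 Assay system: Bacterial strain in a whole-cell growth screen | Amount: Inoculum from a 1:1000 dilution of a 1.5 h subculture | Detection: Absorbance at 615 nm as a measure of bacterial growth | Timing: 20 h exposure, 37 °C | Buffer or medium: LB plus kanamycin 50 µg/mL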

Compound	inhibition
CCOC(=O)CSc1nnc(-c2ccncc2)o1	-0.95%
COc1ccccc1C(=O)n1nc(-c2ccccc2)nc1N	-5.43%
CC(C)c1ccc(N2CC(C(=O)Nc3nccs3)CC2=O)cc1 (centres undefined)	2.9%
CCC1=C(C(=O)OC)C(c2cc(OC)ccc2OC)C(C#N)=C(N)O1 (centres undefined)	-1.96%
O=C(COc1ccccc1F)NC1CC1	-9.95%
O=C(OCc1ccccc1F)c1ccc2c(c1)OCCO2	6.06%
COc1ccc(-c2nc(SCC(=O)N3CCOCC3)n[nH]2)cc1	-14%
COCCCNC(=O)CSc1nc2ccc(N3CCOCC3)cc2c(=O)n1CCc1ccccc1	1.57%
COc1cccc(-c2nc(S(=O)(=O)c3ccccc3)c(N3CCOCC3)o2)c1	7.07%
CCCC1CC(C)(C(=O)Cn2[nH]c(=O)ccc2=O)OC1=O (centres undefined)	19.6%
CCc1ccc(CCC(=O)Nc2ccc(S(N)(=O)=O)cc2)o1	-21.2%
O=C(Nc1ccccc1)N(Cc1cccnc1)Cc1ccco1	-3.67%
C=CCNC(=O)CSc1nc2sc(C)c(C)c2c(=O)[nH]1	-0.815%
O=c1ccc2cc(S(=O)(=O)N3CCN(c4ccccc4)CC3)ccc2o1	-12.1%
CC1=C(C(=O)OC2CCCCC2)C(c2cccnc2)n2ncnc2N1 (centres undefined)	-3.82%
CC1CCCC(N2CCN(C(=O)c3ccc(F)cc3)CC2)C1 (centres undefined)	8.12%
O=C(CCOc1ccccc1)NCc1ccccc1	14.8%
O=C(Nc1nn(Cc2ccccc2F)cc1Br)c1cccs1	-14.1%
CN(C)[C@@H]1C(=O)C(C(N)=O)=C(O)[C@@]2(O)C(=O)C3=C(O)c4c(O)ccc(Cl)c4[C@@H](O)[C@H]3C[C@@H]12	43.4% (active)
CC1CC(C)CN(CC(=O)Nc2ccc(S(N)(=O)=O)cc2)C1 (centres undefined)	0.613%
Cc1cc(C(F)(F)F)nn1CC(=O)N1CCCC1	3.35%
CC(C)n1c(NCc2c[nH]c3ccccc23)nc2ccccc21	18.1%
CCOC(=O)CC1C(=O)NCCN1C(=O)COc1ccc(Br)cc1C (centres undefined)	-24.8%
CS(=O)(=O)N(CC(=O)N1CCOCC1)c1ccc2c3c(cccc13)CC2	-16.3%
O=C(NCCc1ccccn1)c1ccc(COc2ccccc2)o1	15%

Compound	inhibition
COC(=O)Nc1ccc(S(=O)(=O)N(C)CC(F)(F)C(F)F)cc1	-3.1%
COC(=O)COc1ccc2oc(=O)cc(C)c2c1	-18.5%
CCCCN(CC)CCCNC(=O)CS(=O)(=O)Cc1nc(-c2cccc(OC)c2)oc1C	4.26%
COc1ccc(S(=O)(=O)N2CCCC2)c(C)c1C	-7.21%
COC(=O)C(C)Sc1nc2c(c(=O)n(C)c(=O)n2C)n1Cc1cccc(C)c1 (centres undefined)	8.4%
CCc1nnc(NC(=O)c2ccc(S(=O)(=O)NC3CCCCC3)cc2)s1	-3.77%
CC1=C(C(=O)Nc2ccccc2)C(c2cccs2)C(C#N)=C(SCC#N)N1 (centres undefined)	7.71%
CCCCn1c(CN2CCN(CCO)CC2)nc2ccccc21	-3.29%
COC(=O)c1cc(C(=O)OC)cc(N2C(=O)CC(N3CCN(c4ccccc4)CC3)C2=O)c1 (centres undefined)	-20%
O=C(c1ccccc1-c1ccccc1)N1CCOCC1	-14.8%
CN(C)CCNC(CC(=O)Nc1ccc(Cl)c(Cl)c1)C(=O)O (centres undefined)	-14.6%
CCN(CC)S(=O)(=O)c1ccc(NC(=O)CN(c2cccc(F)c2)S(C)(=O)=O)cc1	-6.94%
Cc1cc(C)n(C(=O)c2ccc(S(=O)(=O)N3CCCC3)cc2)n1	-20.2%
COC(=O)c1ccc(Oc2nc(NC(C)C)nc(SC)n2)cc1	-19.1%
O=C(CSc1nc(-c2ccco2)cc(C(F)(F)F)n1)N1CCc2ccccc2C1	-19.6%
Cc1ccc(S(=O)(=O)N(C)CC(=O)NC2CCCC2)cc1	-2.1%
CC(=O)Nc1ccc(S(=O)(=O)Nc2nc3n(n2)C(c2ccccc2)CC(=O)N3)cc1 (centres undefined)	-1.04%
COC(=O)CN(c1nc(C)c(Cl)c(OC)n1)S(=O)(=O)c1ccc(C)cc1	-1.76%
CC12CCC(C(=O)N3CCN(c4ncccn4)CC3)(c3nc4ccccc4nc31)C2(C)C (centres undefined)	-25.6%
CCn1c(SCC(=O)Nc2nccs2)nnc1-c1ccncc1	-9.46%
CSc1ccc(S(=O)(=O)Nc2cccc(F)c2)cc1	-8.18%
COc1ccc(CC(=O)Nc2c3c(nn2-c2cccc(Cl)c2)CS(=O)C3)cc1 (centres undefined)	13.4%
O=C(Cc1nn[nH]n1)NCCC1=CCCCC1	17.3%
C/C(N)=C(\C#N)C(=O)NCCc1ccccn1	-3.41%
Cc1noc(C)c1C(=O)Nc1ccccn1	-22.1%

Compound	inhibition
CCc1ccccc1NC(=O)CSc1nnc([C@@H](NC(=O)OC(C)(C)C)C(C)CC)o1 (some centres undefined)	-15.5%
CCCOc1ccc(NC(=O)C2CCCNC2=O)cc1 (centres undefined)	-30.8%
Cc1cccc(C(=O)Nc2ccc(CC(=O)O)cc2)c1	-0.63%
CC(=O)N1C(=O)C2(Nc3ccccc3N2)c2ccccc21	7.24%
COCCOC(=O)C1=C(C)NC(=O)CC1c1cc2c(cc1Br)OCO2 (centres undefined)	-1.9%
O=C(CSc1nc2ccccc2o1)N1CCN(c2ccccc2)CC1	-25.4%
COCCn1c(C)cc(C(=O)CSc2ncnc3sc4c(c23)CCC4)c1C	2.06%
COC(=O)Nc1c(C)n(C)n(-c2ccccc2)c1=O	-2.62%
COC(=O)C(C)N(C#N)c1nc(C)nc(C)n1 (centres undefined)	-24.9%
CC(C)Cc1ccc(S(=O)(=O)N2CCN(C(=O)c3ccco3)CC2)cc1	-19.7%
O=C(c1cccnc1NCc1ccccc1)N1CCOCC1	4.48%
COc1cc(-c2nc(S(=O)(=O)c3ccc(Cl)cc3)c(N(C)C)o2)cc(OC)c1OC	-0.36%
CCOC(=O)c1cc(NC(=O)c2cccnc2)cc(C(=O)OCC)c1	-7.79%
O=C(CSc1nnc(-c2cccs2)n1-c1ccccc1)NCc1ccco1	-20.9%
Cc1cc(C)c2c(n1)nn1c(N3CCN(c4cccc(Cl)c4)CC3)cc(C)nc21	-4.02%
CC(C)NS(=O)(=O)c1ccc(OCC(=O)Nc2ccc3c(c2)OCCO3)cc1	-17.1%
CCN1CCN(C(=O)CN(C)S(=O)(=O)c2ccc(OC)cc2)CC1	-16.9%
COC(=O)C1=C(C)Nc2ncnn2C1c1ccco1 (centres undefined)	-13.1%
Cc1cc(NC(=O)CN2CCC(O)(c3cccc(F)c3)CC2)no1	-0.42%
Cc1cc(C(=O)Nc2c(C)n(C)n(-c3ccccc3)c2=O)cs1	-12.7%
COCCn1c(-c2ccc(OC)c(OC)c2)nc2ccccc21	-1.61%
O=C(CS(=O)(=O)c1cn(Cc2ccc(Cl)cc2)c2ccccc12)N1CCOCC1	-0.05%
COc1ccccc1NC1=NC2(CCCC2)N=C(N)N1	5.8%
CC1(C)C(=O)Nc2ccccc2N1C(=O)COC(=O)Cn1cnc2ccccc2c1=O	-1.7%
COC(=O)c1ccc(Oc2nc(Nc3ccc(F)cc3)nc(N3CCCC3)n2)cc1	-16.9%

Compound	inhibition
Cc1cc(C)c(C#N)c(SCc2[nH]nc3c2C(c2ccccc2)C(C#N)=C(N)O3)n1 (centres undefined)	-3.73%
COc1ccc2c(CC(=O)Nc3nnc(C4CC4)s3)coc2c1	-3.61%
Cc1cc(C)nc(N2C(=O)CC(Cc3ccccc3)C2=O)n1 (centres undefined)	-9.77%
COc1ccc(CSc2nc(N3CCOCC3)c3c(c2C#N)CC(C)(C)OC3)cc1	-19.4%
Cn1c(=O)[nH]c(=O)c2c1nc(N(CCO)Cc1ccccc1)n2Cc1ccccc1Cl	-2.48%
COc1ccc(-c2cc3ccc(OCc4nn[nH]n4)cc3oc2=O)cc1	-2.44%
CC1CCc2c(sc3c2C2=NS(=O)(=O)CCN2C=N3)C1 (centres undefined)	6%
CC(C)(C)C(=O)CCN1C(=O)C2(OCCO2)c2ccccc21	11.1%
Cc1cc(C)nc(NC(=O)C(C)N2C(=O)c3ccccc3C2=O)n1 (centres undefined)	-17.9%
COc1ccccc1N1CCN(C(=O)c2cc(-c3ccc(Cl)c(Cl)c3)on2)CC1	-2.37%
CCC(=O)Nc1nc(OC)cc(OC)n1	-16.5%
CCOC(=O)c1cc(NC(=O)SCC(=O)O)c(C)nc1C	-3.26%
COCCCn1c(CCC(=O)O)ccc1-c1ccc(F)cc1	-9.43%
COc1ccc(-c2noc(COc3ccc(Cl)c(C)c3)n2)cc1	15.8%
Cc1onc(-c2ccccc2)c1C(=O)N1CCOCC1	16.2%
CC(=O)NC1CC2CCCC(C1)N2CC(=O)Nc1ccccc1 (centres undefined)	6.86%
Cc1nnc2sc(-c3ccco3)nn12	-19.1%
COc1ccc(S(=O)(=O)N2CCOCC2)cc1C(=O)Nc1nc2ccccc2s1	4.62%
Cc1nc(C)c(C(=O)Nc2ccc(C)c(F)c2)o1	-3.6%
CCOC(=O)c1c(C)oc2ccc(OCC(=O)N(CC)CC)cc12	-3.67%
CCc1nnc(NC(=O)C2CCCN2S(=O)(=O)c2ccccc2)s1 (centres undefined)	-21%
CCOc1ccc(Cn2nnc(C(=O)Nc3ccc(OC)cc3OC)c2N)cc1	1.62%
Cc1cc(NC(=O)Cn2nc(C(F)(F)F)c3c2CCCC3)no1	-16.9%
CCOC(=O)n1c(SCC(=O)N(CC)CC)nc2ccccc21	-3.3%
